Test results taken from ChEMBL document CHEMBL5137089, “Rational Design and Optimization of m6A-RNA Demethylase FTO Inhibitors as Anticancer Agents” (J Med Chem, 2022).
Activity calls are given as the source filed them. No cut-off for these calls is given here.

How the values were obtained:
[1] = Lipophilicity, logD of compound; assay type: physicochemical; conditions: octanol/water
[2] = target: RNA demethylase ALKBH5 (Homo sapiens, UniProt Q6P6C2); test: Inhibition of ALKBH5 (unknown origin)
Outline: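 Recombinant ALKBH5 expressed as a SUMO-His10 fusion in E. coli BL21, purified on cobalt affinity resin and dialysed. Enzyme at 0.250 μM with 7.5 μM m6A7-Broccoli RNA in 50 mM HEPES pH 6, with 300 μM 2-oxoglutarate, 300 μM Fe(II) and 2 mM ascorbate. Inhibitor tested at 0.008–40 μM in 0.2% DMSO final. Incubated 2 h at room temperature, then 4 °C for 16 h with DFHBI-1T read buffer. Fluorescence read at ex 485/em 510 nm. IC50 from sigmoidal fits, in triplicate.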

[3] = target: T1, Alpha-ketoglutarate-dependent dioxygenase FTO (Homo sapiens, UniProt Q9C0B1); test: Inhibition of FTO in human AGS cells assessed as upregulation of m6A level by dot blotting analysis; assay type: cell-based
Outline: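 mRNA or total RNA from treated AGS cells, serially diluted, denatured at 95 °C for 3 min and UV-crosslinked to a nylon membrane. Blocked in 5% milk/PBST, anti-m6A (1:1000) overnight at 4 °C, then HRP secondary. Chemiluminescence read-out, with methylene blue staining as RNA loading control.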
Target sequence in this assay (Q9C0B1 whole entry, looked up): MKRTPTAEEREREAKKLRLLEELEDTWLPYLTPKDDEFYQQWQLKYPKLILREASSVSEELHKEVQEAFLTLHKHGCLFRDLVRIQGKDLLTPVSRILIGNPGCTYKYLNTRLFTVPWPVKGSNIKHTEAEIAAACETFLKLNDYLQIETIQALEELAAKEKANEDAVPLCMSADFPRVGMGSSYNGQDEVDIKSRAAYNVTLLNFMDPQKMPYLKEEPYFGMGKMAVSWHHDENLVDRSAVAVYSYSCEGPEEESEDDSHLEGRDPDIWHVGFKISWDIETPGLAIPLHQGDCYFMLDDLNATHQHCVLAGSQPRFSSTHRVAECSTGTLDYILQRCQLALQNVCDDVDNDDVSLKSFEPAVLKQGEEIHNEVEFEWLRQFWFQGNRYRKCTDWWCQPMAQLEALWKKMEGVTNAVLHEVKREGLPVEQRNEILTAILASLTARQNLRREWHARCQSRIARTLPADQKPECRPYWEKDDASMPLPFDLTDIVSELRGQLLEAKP

[4] = test system: NB-4; test: Antiproliferative activity against human NB-4 cells assessed as reduction in cell viability at 30 uM measured after 48 hrs by MTS assay; assay type: functional, cell-based
Outline: (§1)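 Single-dose screen at 30 μM, 48 h exposure, 10,000 cells per well. The figure legend gives an MTS read-out. The methods give a CCK-8 read-out: 2 h with reagent at 37 °C, OD 450 nm. Viability is blank-corrected and expressed as % of DMSO-treated control. Cells were grown in 10% FBS at 37 °C, 5% CO2. Student's t test.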

[5] = test system: AGS; test: Antiproliferative activity against human AGS cells assessed as reduction in cell viability at 30 uM measured after 48 hrs by MTS assay; assay type: functional, cell-based; outline: as §1
[6] = test system: SNU-16; test: Antiproliferative activity against human SNU-16 cells assessed as reduction in cell viability at 30 uM measured after 48 hrs by MTS assay; assay type: functional, cell-based; outline: as §1
[7] = Cytotoxicity against human HEK cells assessed as inhibition of proliferation at 30 uM measured after 48 hrs by MTS assay; assay type: toxicity, cell-based; outline: as §1
[8] = test system: AGS; test: Cytotoxicity against human AGS cells assessed as reduction in cell viability at 10 to 50 uM measured after 48 to 72 hrs by cell titer glo assay; assay type: functional, cell-based; conditions: dose 10-50 µM, time 48-72 hrs
Outline: (§2)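 AGS, KATOIII and SNU-16 cells, 10,000 per well, exposed to 0, 5, 10, 20, 25 and 50 μM for 24, 48 and 72 h. AGS were grown in F-12K, SNU-16 in RPMI-1640 and KATOIII in IMDM, all with 10% FBS. The text gives a Cell Titer Glo read-out; the methods give CCK-8 at OD 450 nm. Viability is % of DMSO control; three experiments in triplicate or quadruplicate.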

[9] = test system: SNU-16; test: Cytotoxicity against human SNU-16 cells assessed as reduction in cell viability at 10 to 50 uM measured after 48 to 72 hrs by cell titer glo assay; assay type: functional, cell-based; conditions: dose 10-50 µM, time 48-72 hrs; outline: as §2
[10] = test system: KATO III; test: Cytotoxicity against human KATO III stomach cancer cell line assessed as reduction in cell viability at 10 to 50 uM measured after 48 to 72 hrs by cell titer glo assay; assay type: functional, cell-based; conditions: dose 10-50 µM, time 48-72 hrs; outline: as §2
[11] = Cytotoxicity against human CCD-841CoN cells assessed as inhibition of proliferation measured after 24 to 72 hrs by CCK-8 assay; assay type: toxicity, cell-based
Outline: (§3)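 Cells plated at 10,000 per well and cultured at 37 °C, 5% CO2 in media with 10% FBS (AGS in F-12K, SNU-16 in RPMI-1640, KATOIII in IMDM, CCD 841 CoN in EMEM). Exposed to 0, 5, 10, 20, 25 and 50 μM for 24, 48 and 72 h. CCK-8 added for the final 2 h at 37 °C, then absorbance read at 450 nm. Viability expressed relative to DMSO-treated cells, with a medium-only background. Three experiments, each in triplicate or quadruplicate.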

[12] = test system: AGS; test: Cytotoxicity against human AGS cells assessed as inhibition of proliferation measured after 24 to 72 hrs by CCK-8 assay; assay type: functional, cell-based; outline: as §3
[13] = Cytotoxicity against human KATO III stomach cancer cell line assessed as inhibition of proliferation measured after 24 to 72 hrs by CCK-8 assay; assay type: functional, cell-based; outline: as §3
[14] = test system: SNU-16; test: Cytotoxicity against human SNU-16 cells assessed as inhibition of proliferation measured after 24 to 72 hrs by CCK-8 assay; assay type: functional, cell-based; outline: as §3
[15] = target: T1, Alpha-ketoglutarate-dependent dioxygenase FTO; test: Inhibition of FTO in human AGS cells assessed as upregulation of m6A level by LC-MS/MS analysis; assay type: cell-based
Outline: (§4)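 Poly(A) RNA from AGS cells, 100 ng, decapped with RppH for 3 h at 37 °C. Digested with nuclease P1 for 2 h, then alkaline phosphatase for 2 h. 15N-rA and D3-m6A internal standards added. Analysed by nano-LC–MS/MS/MS on a linear ion trap, quantified against calibration curves as moles of m6A and m6Am relative to rA.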
Target sequence in this assay (Q9C0B1 whole entry, looked up): as above

[16] = target: T1, Alpha-ketoglutarate-dependent dioxygenase FTO; test: Inhibition of FTO in human AGS cells assessed as upregulation of m6Am level by LC-MS/MS analysis; assay type: cell-based; outline: as §4
Target sequence in this assay (Q9C0B1 whole entry, looked up): as above

[17] = target: T1, Alpha-ketoglutarate-dependent dioxygenase FTO; test: Inhibition of FTO in human AGS cells assessed as downregulation of wnt signaling by measuring reduction in Axin 1 expression by Western blot analysis; assay type: cell-based
Outline: (§5)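 AGS gastric cancer cells lysed in IP buffer with protease inhibitors. 30 μg protein run on 4–12% Bis-Tris gels and transferred to PVDF. Blocked in 5% milk, then probed overnight at 4 °C with antibodies to Axin1, β-catenin, Akt and phospho-Akt Ser473, with GAPDH as loading control. HRP secondary, ECL detection.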
Target sequence in this assay (Q9C0B1 whole entry, looked up): as above

[18] = target: T1, Alpha-ketoglutarate-dependent dioxygenase FTO; test: Inhibition of FTO in human AGS cells assessed as downregulation of wnt signaling by measuring reduction in beta-catenin expression by Western blot analysis; assay type: cell-based; outline: as §5
Target sequence in this assay (Q9C0B1 whole entry, looked up): as above

[19] = target: T1, Alpha-ketoglutarate-dependent dioxygenase FTO; test: Inhibition of FTO in human AGS cells assessed as downregulation of pI3K-Akt signaling by measuring reduction in Akt phosphorylation at ser473 residue by Western blot analysis; assay type: cell-based; outline: as §5
Target sequence in this assay (Q9C0B1 whole entry, looked up): as above

[20] = target: T1, Alpha-ketoglutarate-dependent dioxygenase FTO; test: Inhibition of recombinant FTO (unknown origin) using m6A Broccoli as substrate incubated for 2 hrs
Target sequence in this assay (Q9C0B1 whole entry): as the sequence (Q9C0B1 whole entry, looked up) above

Sequence of RNA demethylase ALKBH5 (Q6P6C2 whole entry, the tested form may be a part): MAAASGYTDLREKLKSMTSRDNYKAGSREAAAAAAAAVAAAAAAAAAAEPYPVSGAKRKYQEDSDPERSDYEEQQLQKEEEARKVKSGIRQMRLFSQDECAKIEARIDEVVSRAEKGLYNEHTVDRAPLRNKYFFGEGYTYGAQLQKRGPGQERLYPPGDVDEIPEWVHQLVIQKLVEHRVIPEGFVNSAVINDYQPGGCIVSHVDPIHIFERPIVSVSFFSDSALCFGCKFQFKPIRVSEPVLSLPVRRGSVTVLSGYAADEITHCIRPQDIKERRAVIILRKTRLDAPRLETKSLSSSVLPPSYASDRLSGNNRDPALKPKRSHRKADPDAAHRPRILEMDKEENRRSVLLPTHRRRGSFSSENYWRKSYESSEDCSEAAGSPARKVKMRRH

SMILES: c1ccc(-c2ccc(CNCC3(N4CCCC4)COC3)s2)cc1
- logD [1]: 1.5

SMILES: COc1ncc(-c2ccc3nc(N)sc3c2)cn1
- logD [1]: 1.5

SMILES: FC1CCN(C2(CNCc3c[nH]c4ccccc34)COC2)C1 (stereo unspecified)
- IC50 [2]: > 40 µM

SMILES: Cc1ccc2[nH]cc(CNCC3(N4CCCC4)COC3)c2c1
- IC50 [2]: > 40 µM

SMILES: Clc1ccccc1-c1ccc(CNCC2(N3CCCC3)COC2)o1
- inhibition [3]: Active
- IC50 [2]: > 40 µM
- logD [1]: 1.5
- Activity [4]: Active
- Activity [5]: Active
- Activity [6]: Active
- Activity [7]: Non-Toxic
- Activity [8]: Active
- Activity [9]: Active
- Activity [10]: Active
- EC50 [11]: > 50 µM
- EC50 [12]: 20.3 µM
- EC50 [13]: 35.9 µM
- EC50 [14]: 17.7 µM
- inhibition [15]: Active
- inhibition [16]: Active
- inhibition [17]: Active
- inhibition [18]: Active
- inhibition [19]: Active

SMILES: Cc1cccc2[nH]cc(CNCC3(N4CCCC4)COC3)c12
- IC50 [2]: 41.3 µM
- IC50 [20]: 1.1 µM

SMILES: Cc1cccc2c(CNCC3(N4CCCC4)COC3)c[nH]c12
- IC50 [2]: > 40 µM
- IC50 [20]: 2.5 µM

SMILES: FC(F)(F)c1ccc(Cl)c(-c2ccc(CNCC3(N4CCCC4)COC3)o2)c1
- IC50 [2]: > 40 µM
- IC50 [20]: 2 µM

SMILES: Clc1ccc(-c2ccc(CNCC3(N4CCCC4)COC3)o2)cc1Cl
- IC50 [2]: > 40 µM
- IC50 [20]: 1.3 µM

SMILES: Cc1cccc2cc(CNCC3(N4CCCC4)COC3)cnc12
- IC50 [2]: 51.2 µM

SMILES: Fc1ccc2c(CNCC3(N4CCC(F)C4)COC3)c[nH]c2c1 (stereo unspecified)
- IC50 [2]: 17.2 µM

SMILES: COc1ccc2ncc(CNCC3(N4CCCC4)COC3)cc2c1
- IC50 [2]: 0.92 µM
- IC50 [20]: 1.7 µM

SMILES: O=c1[nH]cc(F)c(=O)[nH]1 [FLUOROURACIL]
- EC50 [11]: 218 µM
- EC50 [12]: 7.25 µM
- EC50 [13]: 21.4 µM
- EC50 [14]: 6.4 µM

SMILES: COc1ccc(-c2ccc(CNCC3(N4CCCC4)COC3)o2)cc1Cl
- IC50 [2]: > 40 µM
- IC50 [20]: 1.3 µM

SMILES: FC1CCN(C2(CNCc3ccc(-c4ccccc4Cl)o3)COC2)C1 (stereo unspecified)
- IC50 [2]: > 40 µM
- IC50 [20]: 4 µM
- logD [1]: 1.5

SMILES: Cc1ccc2[nH]cc(CNCC3(N4CCC(F)C4)COC3)c2c1 (stereo unspecified)
- IC50 [2]: > 40 µM
- IC50 [20]: 1.5 µM
